# ChEMBL document CHEMBL1138485, “Discovery of inducible nitric oxide synthase (iNOS) inhibitor development candidate KD7332, part 1: Identification of a novel, potent, and selective series of quinolinone iNOS dimerization inhibitors that are orally active in rodent pain models” (J Med Chem, 2009)
# Key:
# [1] = molecular target: T1, Nitric oxide synthase 3 (Homo sapiens) (UniProt P29474); experiment: Inhibition of human eNOS expressed in HEK293 cells assessed as NO production at 100 uM by transient transfection assay relative to BBS-4; assay type: cell-based
# T1 sequence (whole entry): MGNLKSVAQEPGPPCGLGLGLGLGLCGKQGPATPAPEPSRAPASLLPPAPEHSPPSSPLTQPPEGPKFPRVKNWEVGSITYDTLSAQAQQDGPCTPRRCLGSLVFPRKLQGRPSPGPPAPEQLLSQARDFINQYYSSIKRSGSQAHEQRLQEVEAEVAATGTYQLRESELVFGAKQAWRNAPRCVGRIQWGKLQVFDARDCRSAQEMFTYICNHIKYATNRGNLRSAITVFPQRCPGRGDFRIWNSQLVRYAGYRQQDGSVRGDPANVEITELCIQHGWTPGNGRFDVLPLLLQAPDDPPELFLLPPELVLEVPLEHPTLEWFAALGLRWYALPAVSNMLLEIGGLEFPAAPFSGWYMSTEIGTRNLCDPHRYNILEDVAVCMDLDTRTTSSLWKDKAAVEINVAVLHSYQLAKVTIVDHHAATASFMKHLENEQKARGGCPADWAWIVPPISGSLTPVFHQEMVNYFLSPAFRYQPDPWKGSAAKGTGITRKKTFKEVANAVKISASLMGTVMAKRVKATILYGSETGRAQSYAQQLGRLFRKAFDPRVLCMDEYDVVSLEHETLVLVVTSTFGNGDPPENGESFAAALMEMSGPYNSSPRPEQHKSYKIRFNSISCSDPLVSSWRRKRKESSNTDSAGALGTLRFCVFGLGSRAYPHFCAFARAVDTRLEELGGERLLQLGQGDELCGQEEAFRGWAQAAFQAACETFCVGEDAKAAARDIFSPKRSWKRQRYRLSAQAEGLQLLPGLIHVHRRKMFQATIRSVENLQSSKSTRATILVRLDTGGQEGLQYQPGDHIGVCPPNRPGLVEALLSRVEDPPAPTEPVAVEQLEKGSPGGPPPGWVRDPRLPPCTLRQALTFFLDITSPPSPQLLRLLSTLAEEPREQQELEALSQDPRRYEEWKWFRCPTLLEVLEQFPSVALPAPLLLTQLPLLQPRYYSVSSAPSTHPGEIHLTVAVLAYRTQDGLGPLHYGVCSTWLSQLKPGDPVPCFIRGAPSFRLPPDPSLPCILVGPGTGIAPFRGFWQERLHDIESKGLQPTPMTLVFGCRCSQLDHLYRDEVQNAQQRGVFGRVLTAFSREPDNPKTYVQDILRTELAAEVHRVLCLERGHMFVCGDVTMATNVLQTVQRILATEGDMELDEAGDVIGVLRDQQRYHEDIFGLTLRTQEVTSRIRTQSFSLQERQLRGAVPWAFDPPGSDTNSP
# How it was run: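 HEK293 cells transiently transfected with human eNOS (15 µg plasmid) or nNOS (10 µg plasmid), Fugene 6 at 3:1 µL:µg, 4 h at 37 °C, 10% CO2. Plated at 5 × 10⁵ cells/mL with compound; SEITU 100 µM final as positive control. After 24 h, activated with A23187 (83 nM final, eNOS) or ionomycin (30 µM final, nNOS). After 18 h more, NO read by DAN fluorescence. Inhibition is relative to the maximal inhibition by the control dimerization inhibitor. 3 runs, 10-point curves, n = 3/point.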
# [2] = molecular target: Voltage-gated inwardly rectifying potassium channel KCNH2 (Homo sapiens, UniProt Q12809); experiment: Activity at human ERG by patch clamp assay
# [3] = system: Mus musculus; experiment: Antinociceptive activity against acetone-induced chronic constriction injury in mouse paw assessed as duration of pain behavior at 100 mg/kg, po pretreated 30 mins before formalin challenge relative to control; assay type: functional; details: in the assay text read “acetone testing” for “formalin challenge”
# How it was run: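 Mice underwent chronic constriction injury surgery (Bennett and Xie) and recovered 1–2 weeks. After 100 mg/kg po dosing 30 min before testing and 1 h acclimation on a wire mesh platform, 100 µL acetone was applied to the injured plantar hindpaw. Flinching, licking and biting were recorded for 1 min, with reduction relative to vehicle.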
# Voltage-gated inwardly rectifying potassium channel KCNH2, sequence (Q12809 whole entry): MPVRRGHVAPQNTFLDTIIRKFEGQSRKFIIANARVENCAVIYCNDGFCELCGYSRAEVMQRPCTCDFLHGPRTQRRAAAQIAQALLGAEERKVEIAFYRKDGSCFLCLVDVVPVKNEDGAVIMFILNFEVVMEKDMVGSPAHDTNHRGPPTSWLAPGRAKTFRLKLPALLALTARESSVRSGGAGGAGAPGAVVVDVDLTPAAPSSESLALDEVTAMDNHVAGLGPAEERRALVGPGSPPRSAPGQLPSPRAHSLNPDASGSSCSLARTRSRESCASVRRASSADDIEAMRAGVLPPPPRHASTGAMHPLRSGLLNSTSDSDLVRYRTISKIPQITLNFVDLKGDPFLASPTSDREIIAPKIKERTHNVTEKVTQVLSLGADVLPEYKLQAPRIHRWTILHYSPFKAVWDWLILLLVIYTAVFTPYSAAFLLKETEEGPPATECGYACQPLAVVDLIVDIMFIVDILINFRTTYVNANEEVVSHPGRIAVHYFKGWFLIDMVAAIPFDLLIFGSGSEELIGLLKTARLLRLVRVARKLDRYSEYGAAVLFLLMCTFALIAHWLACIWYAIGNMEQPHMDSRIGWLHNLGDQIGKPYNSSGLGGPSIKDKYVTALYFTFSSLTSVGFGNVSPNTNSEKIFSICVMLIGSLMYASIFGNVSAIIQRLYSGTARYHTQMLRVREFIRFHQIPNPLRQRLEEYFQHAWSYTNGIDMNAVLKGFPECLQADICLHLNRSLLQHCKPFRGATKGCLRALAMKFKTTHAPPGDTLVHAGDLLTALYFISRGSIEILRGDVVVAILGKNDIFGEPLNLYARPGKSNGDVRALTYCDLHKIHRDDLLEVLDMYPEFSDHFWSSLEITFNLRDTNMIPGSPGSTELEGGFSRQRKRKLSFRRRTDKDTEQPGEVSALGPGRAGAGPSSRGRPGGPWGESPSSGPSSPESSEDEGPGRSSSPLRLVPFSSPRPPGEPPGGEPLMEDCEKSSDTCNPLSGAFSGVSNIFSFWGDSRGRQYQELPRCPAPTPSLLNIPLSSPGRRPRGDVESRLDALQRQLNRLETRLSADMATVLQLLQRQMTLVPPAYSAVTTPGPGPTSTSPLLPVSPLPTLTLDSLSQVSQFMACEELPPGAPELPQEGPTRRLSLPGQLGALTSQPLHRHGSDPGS
smiles,measurement,setting,value
CC(C)C(=O)N(Cc1cc(=O)[nH]c2c(F)cccc12)c1cccc(Cl)c1,inhibition,[1],< 50%
Cn1cncc1C(=O)N(Cc1cc(=O)[nH]c2c(F)c(F)ccc12)c1cccc(Cl)c1,EC50,[2],8 µM
Cc1ncsc1C(=O)N(Cc1cc(=O)[nH]c2c(F)cccc12)c1cccc(Cl)c1,Activity,[3],45%
